What was measured:
[1] = system: K562; experiment: Antitumor activity against human K562 cells xenografted in NOD-SCID mouse assessed as tumor growth inhibition at 5 mg/kg, po administered daily 10 days; settings: 240 h, read-out: TGI
[2] = target: Protein cereblon/Tyrosine-protein kinase ABL1/Breakpoint cluster region protein (Homo sapiens, UniProt P00519+P11274+Q96SW2); experiment: PROTAC activity at CRBN/Bcr-Abl in human K562 cells assessed as degrading activity by Western blotting analysis; assay type: cell-based
[3] = system: K562; experiment: Antiproliferative activity against human K562 cells assessed as cell growth inhibition measured after 48 hrs by CCK8 assay; assay type: functional, cell-based; settings: K562, 48 h
How it was run: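 Cells were seeded at 3000-20,000 per well and given 3-fold serial dilutions of compound in medium. After 2 days at 37 °C in 5% CO2, CCK-8 reagent was added for 2-4 h and absorbance was read at 450 nm.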

[4] = Apparent volume of distribution during terminal state in Wistar rat at 2 mg/kg, iv by LC-MS/MS analysis; assay type: ADME, organism-based; settings: in vivo, read-out: Vz
How it was run: (§1)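 Single intravenous dose of 2 mg/kg into the femoral vein of female Wistar rats, given as a solution in NMP/PEG200 (1:9, v/v). Plasma was collected by sublingual vein bleeding at 0.083, 0.25, 0.5, 1, 2, 4, 6, 8, 12 and 24 h from one group of rats (n = 3). Samples were extracted and quantified by LC-MS/MS, LOQ 2.5 ng/mL.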

[5] = Clearance in Wistar rat at 2 mg/kg, iv by LC-MS/MS analysis; assay type: ADME, organism-based; settings: in vivo
How it was run: as §1

[6] = Cmax in Wistar rat at 2 mg/kg, iv by LC-MS/MS analysis; assay type: ADME, organism-based; set-up: route intravenous, dose 2 mg/kg; settings: in vivo
How it was run: as §1

[7] = Apparent volume of distribution during steady state in Wistar rat at 2 mg/kg, iv by LC-MS/MS analysis; assay type: ADME, organism-based; settings: in vivo, read-out: Vdss
How it was run: as §1

[8] = Half life in Wistar rat at 2 mg/kg, iv by LC-MS/MS analysis; assay type: ADME, organism-based; settings: in vivo
How it was run: as §1

[9] = Tmax in Wistar rat at 2 mg/kg, iv by LC-MS/MS analysis; assay type: ADME, organism-based; settings: in vivo
How it was run: as §1

[10] = MRT (0 to t) in Wistar rat at 2 mg/kg, iv by LC-MS/MS analysis; assay type: ADME, organism-based; settings: in vivo
How it was run: as §1

[11] = AUC (0 to t) in Wistar rat at 2 mg/kg, iv by LC-MS/MS analysis; assay type: ADME, organism-based; set-up: dose 2 mg/kg; settings: in vivo
How it was run: as §1

Protein cereblon/Tyrosine-protein kinase ABL1/Breakpoint cluster region protein, sequence (P00519 whole entry): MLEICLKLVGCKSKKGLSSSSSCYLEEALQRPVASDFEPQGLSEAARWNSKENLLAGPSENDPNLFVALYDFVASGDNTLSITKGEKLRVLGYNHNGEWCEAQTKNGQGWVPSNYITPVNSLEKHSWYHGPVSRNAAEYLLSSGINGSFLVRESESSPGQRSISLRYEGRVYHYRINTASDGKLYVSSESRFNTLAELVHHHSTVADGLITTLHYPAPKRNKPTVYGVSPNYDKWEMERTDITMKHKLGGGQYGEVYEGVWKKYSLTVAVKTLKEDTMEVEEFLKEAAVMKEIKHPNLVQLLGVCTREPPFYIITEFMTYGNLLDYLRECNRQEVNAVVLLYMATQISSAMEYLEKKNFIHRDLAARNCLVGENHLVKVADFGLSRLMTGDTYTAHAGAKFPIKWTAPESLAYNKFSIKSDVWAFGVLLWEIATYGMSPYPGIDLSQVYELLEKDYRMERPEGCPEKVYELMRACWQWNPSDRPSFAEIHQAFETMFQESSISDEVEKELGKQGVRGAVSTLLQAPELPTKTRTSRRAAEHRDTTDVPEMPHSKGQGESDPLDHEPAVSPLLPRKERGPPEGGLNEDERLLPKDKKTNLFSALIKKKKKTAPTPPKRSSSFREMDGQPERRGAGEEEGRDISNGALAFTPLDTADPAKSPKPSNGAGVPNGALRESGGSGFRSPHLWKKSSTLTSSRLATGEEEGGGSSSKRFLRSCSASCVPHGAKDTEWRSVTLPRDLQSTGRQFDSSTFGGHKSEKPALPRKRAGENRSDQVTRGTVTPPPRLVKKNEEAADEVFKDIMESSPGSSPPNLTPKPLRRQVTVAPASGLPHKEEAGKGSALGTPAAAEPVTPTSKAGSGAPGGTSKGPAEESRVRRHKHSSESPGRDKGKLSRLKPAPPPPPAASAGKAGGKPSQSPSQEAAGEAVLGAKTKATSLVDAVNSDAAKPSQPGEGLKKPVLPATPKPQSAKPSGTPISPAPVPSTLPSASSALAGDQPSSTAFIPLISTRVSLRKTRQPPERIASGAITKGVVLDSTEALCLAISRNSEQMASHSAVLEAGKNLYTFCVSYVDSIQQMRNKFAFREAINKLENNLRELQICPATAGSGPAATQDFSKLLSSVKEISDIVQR
Protein cereblon/Tyrosine-protein kinase ABL1/Breakpoint cluster region protein, sequence (P11274 whole entry): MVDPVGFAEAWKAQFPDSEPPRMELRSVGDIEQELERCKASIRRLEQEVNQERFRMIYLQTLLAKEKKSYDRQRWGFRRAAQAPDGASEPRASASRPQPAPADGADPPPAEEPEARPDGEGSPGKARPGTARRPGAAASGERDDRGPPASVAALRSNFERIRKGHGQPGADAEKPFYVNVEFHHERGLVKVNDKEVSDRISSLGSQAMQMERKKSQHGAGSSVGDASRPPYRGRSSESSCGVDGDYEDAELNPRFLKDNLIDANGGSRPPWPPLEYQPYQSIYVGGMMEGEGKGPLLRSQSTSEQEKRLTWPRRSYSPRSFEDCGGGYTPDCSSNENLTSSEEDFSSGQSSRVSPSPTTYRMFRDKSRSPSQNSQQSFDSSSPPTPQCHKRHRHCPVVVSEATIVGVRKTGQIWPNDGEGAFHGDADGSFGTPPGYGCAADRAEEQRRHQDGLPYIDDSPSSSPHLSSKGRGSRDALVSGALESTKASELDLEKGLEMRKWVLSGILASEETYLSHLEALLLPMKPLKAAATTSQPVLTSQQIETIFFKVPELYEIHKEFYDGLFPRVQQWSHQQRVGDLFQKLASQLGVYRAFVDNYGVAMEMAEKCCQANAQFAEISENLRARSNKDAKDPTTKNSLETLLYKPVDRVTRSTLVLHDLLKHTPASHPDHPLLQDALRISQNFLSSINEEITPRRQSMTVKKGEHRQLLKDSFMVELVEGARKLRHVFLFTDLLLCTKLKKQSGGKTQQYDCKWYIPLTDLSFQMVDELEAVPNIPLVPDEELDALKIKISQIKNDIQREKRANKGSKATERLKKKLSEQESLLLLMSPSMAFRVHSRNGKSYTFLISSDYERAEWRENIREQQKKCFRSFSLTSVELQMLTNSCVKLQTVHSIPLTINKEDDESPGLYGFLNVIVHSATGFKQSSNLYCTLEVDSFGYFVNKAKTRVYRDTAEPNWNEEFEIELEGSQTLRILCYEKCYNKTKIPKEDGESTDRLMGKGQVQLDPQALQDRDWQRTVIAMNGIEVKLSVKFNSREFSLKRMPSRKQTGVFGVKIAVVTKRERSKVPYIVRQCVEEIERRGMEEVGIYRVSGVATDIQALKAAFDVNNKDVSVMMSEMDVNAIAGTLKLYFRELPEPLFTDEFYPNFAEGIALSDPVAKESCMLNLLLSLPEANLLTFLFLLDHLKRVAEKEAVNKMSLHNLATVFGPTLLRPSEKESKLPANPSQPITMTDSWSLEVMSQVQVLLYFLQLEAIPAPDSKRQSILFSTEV
Protein cereblon/Tyrosine-protein kinase ABL1/Breakpoint cluster region protein, sequence (Q96SW2 whole entry): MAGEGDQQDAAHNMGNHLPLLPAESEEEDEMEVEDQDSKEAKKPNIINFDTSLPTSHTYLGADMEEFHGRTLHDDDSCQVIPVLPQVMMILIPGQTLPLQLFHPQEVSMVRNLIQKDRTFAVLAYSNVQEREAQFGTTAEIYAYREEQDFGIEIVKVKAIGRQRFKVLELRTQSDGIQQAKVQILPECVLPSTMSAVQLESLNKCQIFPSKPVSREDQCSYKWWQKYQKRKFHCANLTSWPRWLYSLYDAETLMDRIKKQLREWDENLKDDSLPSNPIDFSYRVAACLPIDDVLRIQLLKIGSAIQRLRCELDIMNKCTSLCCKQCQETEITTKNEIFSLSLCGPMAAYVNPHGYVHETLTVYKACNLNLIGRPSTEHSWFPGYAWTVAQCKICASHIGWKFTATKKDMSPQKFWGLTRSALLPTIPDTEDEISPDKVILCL

DC50 [2] | IC50 [3] | Compound | also measured
– | – | Cc1nc(Nc2ncc(C(=O)Nc3c(C)cccc3Cl)s2)cc(N2CCN(CCO)CC2)n1 [DASATINIB] | inhibition in vivo at 5 mg/kg [1]: 95.1%
10.8 nM | 31.9 nM | Cc1nc(Nc2ncc(C(=O)Nc3c(C)cccc3Cl)s2)cc(N2CCN(C(=O)CCOCCOCCOCCOCCOCCNc3cccc4c3C(=O)N(C3CCC(=O)NC3=O)C4=O)CC2)n1 (stereo not given) | –
7.8 nM | 5.5 nM | Cc1nc(Nc2ncc(C(=O)Nc3c(C)cccc3Cl)s2)cc(N2CCN(C(=O)CCCNc3cccc4c3C(=O)N(C3CCC(=O)NC3=O)C4=O)CC2)n1 (stereo not given) | –
8.7 nM | 18.4 nM | Cc1nc(Nc2ncc(C(=O)Nc3c(C)cccc3Cl)s2)cc(N2CCN(C(=O)CCOCCNc3cccc4c3C(=O)N(C3CCC(=O)NC3=O)C4=O)CC2)n1 (stereo not given) | –
17.5 nM | 8.05 nM | Cc1nc(Nc2ncc(C(=O)Nc3c(C)cccc3Cl)s2)cc(N2CCN(C(=O)CCOCCOCCNc3cccc4c3C(=O)N(C3CCC(=O)NC3=O)C4=O)CC2)n1 (stereo not given) | Vd [4]: 3.59 L/kg; clearance [5]: 67.1 mL/min/kg; Cmax [6]: 1140 ng/mL; Vd [7]: 1.93 L/kg; half-life [8]: 37.2 min; Tmax [9]: 4.8 min; MRT last [10]: 27 min; AUC(0-t) [11]: 496 ng·h/mL
8.9 nM | 5.7 nM | Cc1nc(Nc2ncc(C(=O)Nc3c(C)cccc3Cl)s2)cc(N2CCN(C(=O)CSc3cccc4c3CN(C3CCC(=O)NC3=O)C4=O)CC2)n1 (stereo not given) | –
26.1 nM | 40.4 nM | Cc1nc(Nc2ncc(C(=O)Nc3c(C)cccc3Cl)s2)cc(N2CCN(C(=O)CCOCCOCCOCCOCCNc3cccc4c3C(=O)N(C3CCC(=O)NC3=O)C4=O)CC2)n1 (stereo not given) | –
245 nM | 206 nM | Cc1nc(Nc2ncc(C(=O)Nc3c(C)cccc3Cl)s2)cc(N2CCN(C(=O)CS(=O)(=O)c3cccc4c3C(=O)N(C3CCC(=O)NC3=O)C4=O)CC2)n1 (stereo not given) | –
95.4 nM | 2.84 nM | Cc1nc(Nc2ncc(C(=O)Nc3c(C)cccc3Cl)s2)cc(N2CCN(C(=O)CCc3cccc4c3C(=O)N(C3CCC(=O)NC3=O)C4=O)CC2)n1 (stereo not given) | –
11.1 nM | 4.2 nM | Cc1nc(Nc2ncc(C(=O)Nc3c(C)cccc3Cl)s2)cc(N2CCN(C(=O)CCCCNc3cccc4c3CN(C3CCC(=O)NC3=O)C4=O)CC2)n1 (stereo not given) | –
– | > 10000 nM | Nc1cccc2c1C(=O)N(C1CCC(=O)NC1=O)C2=O (stereo not given) [POMALIDOMIDE] | –
11 nM | 0.55 nM | Cc1nc(Nc2ncc(C(=O)Nc3c(C)cccc3Cl)s2)cc(N2CCN(C(=O)CCCCNc3cccc4c3C(=O)N(C3CCC(=O)NC3=O)C4=O)CC2)n1 (stereo not given) | –

From ChEMBL document CHEMBL4831495, “Discovery of novel BCR-ABL PROTACs based on the cereblon E3 ligase design, synthesis, and biological evaluation” (Eur J Med Chem, 2021)
